Results of several laboratories.
Lines come from different studies, so protocols differ. pIC50: −log10 of the molar value.
Cell line: SK-BR-3
Read-out: cell growth or viability

SMILES | assay | conditions | quantity | result
NNc1nc(Nc2ccccc2)nc(Nc2ccc(Br)cc2)n1 | SRB | 72 h | pIC50 | < 4.52
CC(C)C[C@H](NC(=O)[C@H](Cc1ccccc1)NC(=O)c1cnccn1)B(O)O | ATP luminescence |  | pIC50 | 8.06
COc1cc(OC)c(/C=C/S(=O)(=O)Nc2ccc(OC)c(N)c2)c(OC)c1 | trypan blue | 96 h | pIC50 | 8.40
COc1cccc2c1C(=O)c1c(O)c3c(c(O)c1C2=O)C[C@@](O)(C(=O)CO)C[C@@H]3O[C@H]1C[C@H](N)[C@H](O)[C@H](C)O1 | MTT | 72 h | pIC50 | 5.78
CC(=O)c1c(C)c2cnc(Nc3ccc(N4CCNCC4)cn3)nc2n(C2CCCC2)c1=O | resazurin |  | GI50 | 5000 nM
Cc1cc(C)n(-c2nc(NN=Cc3c[nH]c4ccccc34)nc(Nc3ccc(Br)cc3)n2)n1 | SRB | 72 h | pIC50 | 5.22
CN1CCN(c2ccc(Nc3ncc4cc(C#N)c(=O)n(C5CCCC5)c4n3)cc2)CC1 | resazurin | 96 h | GI50 | 600 nM
CC(=O)O[C@H]1C(=O)[C@@]2(C)[C@H]([C@H](OC(=O)c3ccccc3)[C@]3(O)C[C@H](OC(=O)[C@H](O)[C@@H](NC(=O)c4ccccc4)c4ccccc4)C(C)=C1C3(C)C)[C@]1(OC(C)=O)CO[C@@H]1C[C@@H]2O | MTT | 72 h | pIC50 | 8.30
COC1=C2C[C@@H](C)C[C@H](OC)[C@H](O)[C@@H](C)/C=C(\C)[C@H](OC(N)=O)[C@@H](OC)/C=C\C=C(/C)C(=O)NC(=CC1=O)C2=O | SRB | 72 h | pIC50 | 7.30
COc1cc(Nc2nccc(-c3cnn4nc(OC)ccc34)n2)cc(C(F)(F)F)c1 | ATP luminescence |  | pIC50 | 6.47
